Shown are actives, neighbours in structure and some others; about 1.8% of the full set was active somewhere.
M4 ag: agonists of human muscarinic M4 receptor (CHRM4). P08173. CHO-K1 hM4/Gqi5, Fluo-8 calcium fluorescence; vehicle 0%, full acetylcholine response 100%. activation, % at 3 µM. 360,000 tested, 0.14% active. AID 624127;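 active = activation above the run mean over all test wells plus 3 SD, cut at about 32% in these data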;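 note: peak over basal fluorescence ratio per well then scaled between controls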
M4 antag: antagonists of human muscarinic M4 receptor (CHRM4). CHO-hM4 cells, ACh EC80, Fluo-8 calcium fluorescence. inhibition, % at 3 µM. P08173. 360,000 tested, 0.73% active;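 active = inhibition above its plate's cutoff, the mean inhibition of sample wells plus 3 SD, cut at about 27% in these data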
M5 antag: antagonists of human muscarinic M5 receptor (CHRM5); P08912; CHO-hM5 cells, Fluo-8 calcium fluorescence, ACh EC80; inhibition, % at 3 µM; 360,000 tested, 0.59% active;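 active = inhibition above a per-plate cutoff, the mean of that plate's test compounds plus 3 SD, cut at about 27% in these data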
Target sequence (P08912 whole entry, looked up): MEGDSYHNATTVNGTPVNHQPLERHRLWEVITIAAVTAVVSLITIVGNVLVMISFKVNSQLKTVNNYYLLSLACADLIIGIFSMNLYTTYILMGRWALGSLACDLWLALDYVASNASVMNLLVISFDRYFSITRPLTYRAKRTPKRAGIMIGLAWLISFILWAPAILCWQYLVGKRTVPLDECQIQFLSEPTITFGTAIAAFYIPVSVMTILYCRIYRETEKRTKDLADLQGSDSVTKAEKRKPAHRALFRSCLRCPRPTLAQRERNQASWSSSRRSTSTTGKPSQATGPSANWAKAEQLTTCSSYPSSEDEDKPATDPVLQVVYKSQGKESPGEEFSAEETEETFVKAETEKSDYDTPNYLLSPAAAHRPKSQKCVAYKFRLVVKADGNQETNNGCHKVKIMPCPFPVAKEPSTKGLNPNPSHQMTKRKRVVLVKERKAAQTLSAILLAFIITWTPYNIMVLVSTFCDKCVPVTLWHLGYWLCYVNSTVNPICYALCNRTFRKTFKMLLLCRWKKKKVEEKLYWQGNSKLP
CHRM4 PAM: positive allosteric modulators of human muscarinic M4 receptor; CHO-K1 hM4/Gqi5, Fluo-8 calcium fluorescence, ACh EC20; 0% = ACh EC20, 100% = maximal ACh; activation, % at 3 µM; 360,000 tested, 0.4% active; AID 624126;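 active = activation above its plate's cutoff, the mean activation of sample wells plus 3 SD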
M5 ag: CHRM5 agonism in calcium assay; CHO-K1 hM5 cells, Fluo-8 calcium fluorescence; 0% DMSO wells, 100% maximal acetylcholine response; activation, % at 3 µM; 360,000 tested, 0.19% active;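 active = activation above the run's mean over test compounds plus 3 SD, cut at about 23% in these data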;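 note: signal is peak over basal fluorescence ratio across the kinetic read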
M5 PAM: potentiates acetylcholine response at human M5 receptor | P08912 | CHO-K1 hM5, Fluo-8 calcium, ACh EC20 PAM; 0% = ACh EC20, 100% = ACh EC100 | activation, % at 3 µM | 360,000 tested, 0.3% active | AID 624038;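 active = activation above the run cutoff, the mean activation of all test compounds plus 3 SD, cut at about 18% in these data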
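Assay system: CHO-K1 hM5 cells / Incubation: Fluo-8 loading 80 min at 37 °C plus 30 min room temperature / Technique: Fluo-8 calcium dye fluorescence, kinetic read / Repeats: single replicate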
Each line names hits and unclear results; the compound was inactive in the other large screens.

CC(C)C/C=C1\CCc2c([nH]c3ccccc23)C1=O	CHRM4 PAM 21
COc1ccc(Br)cc1/C(C)=N/NC1=NCCN1	M5 antag 30, M5 ag 47
O=C(O)CC(c1ccc(C(F)(F)F)cc1)N1Cc2ccccc2C1=O (stereo unspecified)	none
CC(C)c1cc(C(=O)NNC(=S)NC2CCCCC2)cs1	none
Cc1[nH]c2ccccc2c1C1=CC(=O)C=CC1=O	M4 antag 45
Cc1cc(C)n(/N=C/c2ccccc2O)c(=O)c1	M5 PAM 25
O=C(C1=C[C@H](c2coc3ccccc3c2=O)C[C@H](OCCCCO)O1)N1CCN(Cc2ccccc2)CC1	M5 antag 62
CCCN(CC#CC(O)(c1ccccc1)c1cccnc1)CCC (stereo unspecified)	none
CC(C)c1ccc(/C=C/C(=O)NC(=S)NN2CCOCC2)cc1	none
CC(=O)Nc1ccc(S(=O)(=O)NCc2ccc(C(=O)NCCN(C)Cc3ccccc3)cc2)cc1	none
CCOC(=O)N1CCN(C(=O)CSc2nnc(-c3ccccc3OC)o2)CC1	CHRM4 PAM 29.6
COc1ccccc1-c1noc(CCC(=O)Nc2cccnc2)n1	none
CC1CC(C)CN(S(=O)(=O)c2ccc(NC(=O)[C@@H]3CCCN3C(=O)c3cccs3)cc2)C1 (stereo partly specified)	M4 antag 28
CSc1nc(N)nc(SCC(=O)Nc2cccc(F)c2)c1C#N	M5 antag 42
Cc1cc(C)nc(/N=C(\N)Nc2ccc(CC(=O)OC(C)C)cc2)n1	M4 ag 113, M4 antag 83, M5 antag 42, M5 ag 31
O=C(NCc1cccs1)C1CCC(=O)N(Cc2cccc(C(F)(F)F)c2)C1 (stereo unspecified)	none
Nc1cc([N+](=O)[O-])ccc1Nc1ccc(O)cc1	M5 antag 32
CC1=C/C(=N\OS(=O)(=O)c2ccccc2)C(C(C)C)=CC1=O	M5 antag 79, M5 ag 27
CCOC(=O)c1c(-c2ccc(C)o2)csc1NC(=O)COC(=O)c1cccs1	M4 antag 29.2
O=C(NC1CC1)c1ccc(-c2cnc3cccnn23)cc1	none
CC(=O)Nc1ccc(NC(=O)Nc2cccc(Cl)c2)cc1	none
CC1=C(C)/C(=N\OS(=O)(=O)c2ccccc2)C=CC1=O	M4 antag 67, M5 antag 30
O=C(COC(=O)/C=C/c1ccc2c(c1)OCO2)NCc1ccccc1	none
COc1ccc(C(C(=O)OCCN(C)C)c2ccccc2)cc1 (stereo unspecified)	none
Cc1cc(C(F)F)n2ncc(C(=O)NCc3ccccc3F)c2n1	none
COc1ccc(S(=O)(=O)/N=C2/C=CC(=O)C(C)=C2C)cc1	none
COC(=O)c1ccc(CN2CCCC(CO)(Cc3ccccc3F)C2)cc1 (stereo unspecified)	none
Cc1ccc(S(=O)(=O)NCCN2CCNC2=O)cc1	CHRM4 PAM 34.1
COc1cccc(N2CCN(c3nc(C)cc(=O)[nH]3)CC2)c1	none
O=C(NC(c1ccccc1)C(Cl)Cl)c1ccccc1 (stereo unspecified)	none
O=C(Nc1ccc(F)cc1)C1CCCN1S(=O)(=O)c1ccc(Br)cc1 (stereo unspecified)	CHRM4 PAM 25
Cc1cc(N2C(=O)C(O)=C(C(=O)c3cccs3)C2c2ccc(F)cc2)no1 (stereo unspecified)	M5 PAM 19
CC(C(=O)Nc1ccccn1)N1C(=O)c2ccccc2S1(=O)=O (stereo unspecified)	none
Cc1ccc(C)c(-n2c(=O)c(C#N)cc3c(=O)n4ccccc4nc32)c1	M5 PAM 28
Cn1c(Cc2ccccc2)nnc1SCC(=O)N1CCCCC1	M4 antag 95
OCCN1CCN(CC/C=C2/c3ccccc3Sc3ccc(Cl)cc32)CC1	none
CCN(C(=O)CSc1nnc(-c2ccc(F)cc2)n1C)C1CCS(=O)(=O)C1 (stereo unspecified)	none
C[C@@H]1CCCCO[C@@H](CN(C)S(=O)(=O)c2ccc(Cl)cc2)[C@@H](C)CN([C@H](C)CO)C(=O)c2cc(N(C)C)ccc2O1	CHRM4 PAM 18
COc1ccc(CCNC(=O)COC(=O)c2cc(S(=O)(=O)NCc3ccccc3)ccc2O)cc1OC	CHRM4 PAM 32
CC1=C(C)CC(C(=O)NC2CCN(C(C)C)CC2)C(C(=O)O)C1 (stereo unspecified)	M5 antag 37
Cc1cc(N2C(=O)C(O)=C(C(=O)c3cccs3)C2c2ccccc2)no1 (stereo unspecified)	none
O=C(COC(=O)c1ccc(Cl)nc1)NCCc1ccccc1	none
CN(C(=O)CSCC(=O)Nc1ccc(Cl)cc1)C1CCCCC1	none
Cc1ccc(Cn2nnc(C(=O)Nc3cccc(C)c3C)c2N)cc1	M4 ag 53, M5 ag 38
COc1ccccc1NC(=O)CSc1nnc(-c2ccncc2)o1	M5 PAM 22.8
Cc1nn(CC(=O)NC(=O)c2ccccc2)c(C)c1[N+](=O)[O-]	CHRM4 PAM 22.8
O=C1CC(N2CCN(C/C=C/c3ccccc3)CC2)C(=O)N1Cc1cccs1 (stereo unspecified)	M4 antag 34, M5 antag 39
COc1ccc(C(=O)N(C)C2CCCc3ccccc32)cc1OC1CCN(C(C)C)CC1 (stereo unspecified)	none
COC(=O)N1C(=O)[C@@](c2ccc(OC)cc2)(C(C)C)N1C(=O)OC	M5 PAM 19.5
CCN1/C(=C/C(C)=C/c2sc3ccccc3[n+]2CC)Sc2ccccc21	M4 antag 34.5, M5 antag 42.5
Cc1cc(N2CCOCC2)ccc1/C=C\[N+](=O)[O-]	M5 antag 31
O=S1(=O)Nc2c(ccc3cccnc23)-c2ccccc21	M4 antag 30, M5 antag 31
Cc1ccc(CN2C3CCCC2CC(NC(=O)c2ccc(F)cc2)C3)cc1 (stereo unspecified)	none
Cc1ccc(Cn2c(C3CCCN3c3nc(-c4ccc(F)cc4)cs3)nc3cc(C(F)(F)F)ccc32)cc1 (stereo unspecified)	none
COc1ccc(S(=O)(=O)N2CCOCC2)cc1NC(=O)/C=C/c1ccc(F)cc1	none
O=C(CSc1nc2ccccc2o1)Nc1ccc(N2CCOCC2)c(Cl)c1	M5 antag 28
O=C(NCCc1ccccn1)c1ccc(OC2CCN(Cc3ccccn3)CC2)cc1	none
O=C(NC1CCCC1)C(C1CC1)n1c(C2CCCC2)nc2ccccc21 (stereo unspecified)	none
O=C(/C=C/c1ccc(F)cc1)NC(=S)N1CCN(c2ccccn2)CC1	M5 PAM 19
COc1ccc2c(/C=N/NS(=O)(=O)c3ccc(C)cc3)c[nH]c2c1	none
Cc1ccc(Nc2c(-c3ccc(N4CCOCC4)cc3)nc3cnccn23)cc1	M5 PAM 19
CC(C)C12CN3CC(C(C)C)(CN(C1)C3c1ccccc1)C2O (stereo unspecified)	CHRM4 PAM 32
O=C(NCC(c1cccs1)N1CCOCC1)c1cc(S(=O)(=O)N2CCOCC2)ccc1F (stereo unspecified)	none
c1ccc(CN2CCC(Nc3ncnc4sccc34)CC2)cc1	none
COc1cccc(OCC(=O)Nc2ccncc2)c1	none
CN(C)S(=O)(=O)c1ccc(Cl)c(C(=O)Nc2ccccc2[N+](=O)[O-])c1	none
COc1cccc(CN(C)C(=O)c2cc(-c3ccc(F)cc3)nc3ccccc23)c1	none
COc1cc(S(=O)(=O)NC2CCSc3ccccc32)ccc1NC(C)=O (stereo unspecified)	none

Source: PubChem (The Scripps Research Institute Molecular Screening Center)
